In data set [1] the target is T1, Neutrophil elastase (Homo sapiens, UniProt P08246).
T1 sequence (P08246 whole entry): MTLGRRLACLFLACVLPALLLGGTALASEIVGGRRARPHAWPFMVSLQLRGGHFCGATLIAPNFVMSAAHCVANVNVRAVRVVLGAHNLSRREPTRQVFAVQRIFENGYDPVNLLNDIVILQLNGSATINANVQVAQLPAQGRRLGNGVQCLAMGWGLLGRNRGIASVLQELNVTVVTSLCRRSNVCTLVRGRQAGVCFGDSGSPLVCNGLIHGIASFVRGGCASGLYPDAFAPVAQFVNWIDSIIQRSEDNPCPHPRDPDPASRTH
Description: (§1) Inhibitory activity against human leukocyte elastase. A digest of the protocol:
(§2)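 Elastase purified from human leukocytes by affinity chromatography; enzyme stock diluted into 50 mM sodium phosphate, 500 mM NaCl, pH 7.8. Substrate Suc-Ala-Ala-Pro-Val-pNA at 100 μM final (1.3 Km); inhibitor in DMSO added to cuvette. Progress-curve method at 25 °C, at least five inhibitor concentrations for oxazinones (single 2 μM for thiazinones); curves fitted for kobs, giving Kd, Ki, kon (acylation) and koff (deacylation).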

A short description of data set [2]: The alkaline hydrolysis second order rate constant(K OH) taken as log K.
In data set [3] the target is T1, Neutrophil elastase. The data set is described as §1. A digest of the protocol:
as §2
The source holds these as a separate data set.

The target of data set [4] is T2, Neutrophil elastase (Homo sapiens) (UniProt P08246).
T2 sequence (whole entry): T1 sequence (P08246 whole entry)
Description: Koff was the deacylation association equilibrium rate constant of a competitive inhibition human leukocyte elastase(HLE). A digest of the protocol:
as §2

In data set [5] the target is T2, Neutrophil elastase (Homo sapiens). Briefly: Kon was the acylation association equilibrium rate constant of a competitive inhibition of human leukocyte elastase(HLE). A digest of the protocol: as §2
The nature of data set [6]: The alkaline hydrolysis second order rate constant(K OH) of the compound. Type of data set: ADME. A digest of the protocol: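 Spectrophotometric hydrolysis in aqueous buffer pH 11.25 at 25 °C; loss of long-wavelength UV chromophore followed at 335 nm as first-order exponential decay. Compounds from DMSO stocks, final 15–20 μM, 5% DMSO final. Second-order rate constant kOH- calculated from first-order rates.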

For data set [7], the target named is T1, Neutrophil elastase. The description is as §1. A digest of the protocol:
as §2
The source holds these as a separate data set.

SMILES strings stand for the structures.

This is an account of results in ChEMBL document CHEMBL1132695, “2-(diethylamino)thieno1,3ŏxazin-4-ones as stable inhibitors of human leukocyte elastase” (J Med Chem, 1999).

What is called Ki is a measure of affinity in units of concentration, obtained from inhibition or displacement. Higher therefore signals a looser hold on the target. On to `CCN(CC)c1nc2sc3c(c2c(=O)o1)CCCC3`, for which the Ki on Neutrophil elastase [1] was 13 nM; on Neutrophil elastase [3] it was 12.6 nM. For the same compound, the Log K in data set [2] was -1.49. In data set [4], this compound came in with a k off of 3.2e-05 s⁻¹. In data set [5], the k on came to 2500 M⁻¹ s⁻¹. In data set [6], this compound registered a K of 0.032 M⁻¹ s⁻¹.
`CCN(CC)c1nc2ccccc2c(=O)o1`: the Ki at Neutrophil elastase [1] was 310 nM; on Neutrophil elastase [3], 302 nM. Moreover, in data set [2], the Log K is 0.77. In data set [4], this compound returned a k off of 0.00079 s⁻¹. Also, the k on in data set [5] amounted to 2600 M⁻¹ s⁻¹. Besides, in data set [6], the K came to 5.9 M⁻¹ s⁻¹.
Regarding `CCN(CC)c1nc2sc3c(c2c(=O)o1)CCC3`, the inhibitory constant (Ki) at Neutrophil elastase [1] is 13 nM; on Neutrophil elastase [3], 12.6 nM. Also, the Log K in data set [2] is -1.03. For the same compound, the k off in data set [4] was determined as 4.5e-05 s⁻¹. This compound also registered a k on in data set [5] of 3600 M⁻¹ s⁻¹. The same compound showed a K in data set [6] of 0.094 M⁻¹ s⁻¹.
On to `CCN(CC)c1nc2sc3c(c2c(=O)o1)C(C)CCC3` (stereo not drawn), for which the Ki on Neutrophil elastase [1] was 210 nM; at Neutrophil elastase [3] it was 204 nM. The Log K in data set [2] is -1.41. Besides, the k off in data set [4] stood at 1.3e-05 s⁻¹. The k on in data set [5] stood at 63 M⁻¹ s⁻¹. Besides, the K in data set [6] amounted to 0.039 M⁻¹ s⁻¹.
Usually Kd stands for the equilibrium constant for the complex coming apart. As to `CCN(CC)c1nc2scc(C)c2c(=O)o1`, on Neutrophil elastase [1], binding was characterised by a dissociation constant (Kd) of 5500 nM and the affinity corresponds to a Ki of 450 nM. In data set [2], this compound returned a Log K of -1.14. This compound also gave an inhibitory constant (Ki) at Neutrophil elastase [3] of 447 nM. In addition, in data set [4], the k off turned out to be 6.4e-05 s⁻¹. The same compound yielded a k on in data set [5] of 140 M⁻¹ s⁻¹. Further, the K in data set [6] came to 0.073 M⁻¹ s⁻¹.
For `CCN(CC)c1nc2sccc2c(=O)o1`, the inhibitory constant (Ki) on Neutrophil elastase [1] is 260 nM; on Neutrophil elastase [3], 257 nM. Also, the Log K in data set [2] was -0.91. In data set [4], this compound came in with a k off of 0.00014 s⁻¹. In data set [5], the k on was determined as 530 M⁻¹ s⁻¹. Also, the K in data set [6] came out at 0.12 M⁻¹ s⁻¹.
`CCN(CC)c1nc2sc3ccccc3c2c(=O)o1`: the Ki on Neutrophil elastase [1] was 5.8 nM; at Neutrophil elastase [3], 5.75 nM. Besides, the Log K in data set [2] was -1.13. Further, the k off in data set [4] stood at 5.5e-05 s⁻¹. For the same compound, the k on in data set [5] was 9500 M⁻¹ s⁻¹. The same compound displayed a K in data set [6] of 0.075 M⁻¹ s⁻¹.
On to `CCN(CC)c1nc2sc3c(c2c(=O)o1)CCCCC3`, for which the Ki on Neutrophil elastase [1] was 44 nM; at Neutrophil elastase [3], 43.7 nM. Besides, the Log K in data set [2] is -1.42. This compound also yielded a k off in data set [4] of 4.3e-05 s⁻¹. This compound also showed a k on in data set [5] of 990 M⁻¹ s⁻¹. Moreover, in data set [6], the K amounted to 0.038 M⁻¹ s⁻¹.
For `CCN(CC)c1nc2scc(C(C)C)c2c(=O)o1`, the Ki at Neutrophil elastase [1] is 13 nM; at Neutrophil elastase [3], 13.2 nM. For the same compound, the Log K in data set [2] is -1.27. Moreover, in data set [4], the k off is 0.00013 s⁻¹. For the same compound, the k on in data set [5] is 10000 M⁻¹ s⁻¹. The K in data set [6] was determined as 0.054 M⁻¹ s⁻¹.
For the compound `CCN(CC)c1nc2ccsc2c(=O)o1`, the Ki on Neutrophil elastase [1] was 130 nM; on Neutrophil elastase [7] it was 132 nM. In data set [2], this compound registered a Log K of -0.95. Also, the k off in data set [4] amounted to 4.3e-05 s⁻¹. The compound further returned a k on in data set [5] of 330 M⁻¹ s⁻¹. For the same compound, in data set [6], the K amounted to 0.11 M⁻¹ s⁻¹.
At Neutrophil elastase [1], `CCN(CC)c1nc2sc(C(N)=O)c(C)c2c(=O)o1` showed a Kd of 620 nM and an inhibitory constant (Ki) of 91 nM. In addition, in data set [2], the Log K is -0.4. In addition, the Ki on Neutrophil elastase [3] is 91.2 nM. Further, the k off in data set [4] turned out to be 0.00036 s⁻¹. Moreover, the k on in data set [5] came out at 4000 M⁻¹ s⁻¹. Besides, in data set [6], the K was 0.4 M⁻¹ s⁻¹.
